Several values for one entry are separate records, joined by “and”; a condition that tells them apart may be missing. Equal entries are not always repeated.
Tests used:
[1] = Apparent half life value in monkey after oral dosage; format: ADME, organism-based; details: cercopithecidae, in vivo, read-out: T1/2 app (converted)
Outline: (§1)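 Female cynomolgus monkeys (three, 2.0-3.2 kg) received the succinate salt at 11.5 mg/kg (17.3 µmol/kg), 2.3 mg/mL in 10% DMSO/90% saline, 5 mL/kg, iv on day 1 and orally on day 8 (1-week washout); fasted overnight to ~4 h postdose. Serial plasma to 24 h, acetonitrile deproteination, LC/MS/MS of prodrug, alaninyl-ABC-MP, ABC-MP, ABC, CBV; noncompartmental analysis.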

[2] = Total plasma clearance in monkey after administration of intravenous dosage; (n=3); format: ADME, organism-based; details: cercopithecidae; outline: as §1
[3] = Area under the plasma concentration-time curve in monkey after administration of intravenous dosage; format: ADME; details: cercopithecidae; outline: as §1
[4] = Time of maximum concentration was observed in monkey after oral dosage; format: ADME, organism-based; details: cercopithecidae, in vivo; outline: as §1
[5] = Area under the plasma concentration-time curve in monkey after peroral dosage; format: ADME; details: cercopithecidae, po; outline: as §1
[6] = Oral bioavailability in monkey after oral dosage; format: ADME, organism-based; details: cercopithecidae, in vivo; outline: as §1
[7] = Terminal elimination half-life in monkey after administration of intravenous dosage; format: ADME, organism-based; details: cercopithecidae, in vivo; outline: as §1
C3H/3T3 = test: Cytostatic concentration required to inhibit C3H/3T3 cell proliferation; format: functional; details: Mus musculus
HepG2 [8] = test: Cytostatic concentration required to inhibit Hep G2.2.15 cell proliferation; format: functional, Homo sapiens
Outline: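 Growth inhibition of HepG2 2.2.15 human hepatoma cells (constitutively HBV-producing) measured; CC50 = 50% cytostatic concentration.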

CCRF-CEM [9] = test: Intracellular concentration of metabolites (CBVDP) from 19-21 hrs in CEM cells after incubation with the compound (10 uM); format: functional, cell-based; details: Homo sapiens
Outline: (§2)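 CEM T4 lymphocytes seeded at (2-4) × 10⁵ cells/mL in RPMI-1640 with 10% fetal calf serum, 2 mM L-glutamine, 0.075% NaHCO₃. They were exposed 24 h to 10 µM [³H]abacavir or 1.1 µM ³H-ProTide (5 µCi/5 mL), washed twice in cold medium, and extracted with cold methanol/water 60:40. Metabolites were separated by SAX HPLC, (NH₄)H₂PO₄ pH 5.0 gradient 0.005-0.30 M, with fractions by retention time in min. Results are pmol/10⁹ cells.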

CCRF-CEM [10] = test: Intracellular concentration of metabolites (CBVTP) from 35-38 hrs in CEM cells after incubation with the compound (10 uM); format: functional, cell-based; details: Homo sapiens; outline: as §2
CCRF-CEM [11] = test: Intracellular concentration of metabolites (ABC + proABC + CBV) from 2-3 hrs in CEM cells after incubation with the compound (10 uM); format: functional, cell-based; details: Homo sapiens; outline: as §2
CCRF-CEM [12] = test: Intracellular concentration of metabolites (CBVMP +alaninyl-ABCMP) from 11-13 hrs in CEM cells after incubation with the compound (10 uM); format: functional, cell-based; details: Homo sapiens; outline: as §2
CCRF-CEM [13] = test: Intracellular concentration of metabolites (ABCMP) from 6-8 hrs in CEM cells after incubation with the compound (10 uM); format: functional, cell-based; details: Homo sapiens; outline: as §2
[14] = test system: Human immunodeficiency virus 1; test: Effective concentration against human immunodeficiency virus type 1 in CEM cells; format: functional, organism-based; details: Human immunodeficiency virus 1, CCRF-CEM
Outline: (§3)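 HIV-1- and HIV-2-induced cytopathicity in CEM cell cultures, scored at day 4 by microscopic examination of virus-induced giant cell formation; EC50 = concentration inhibiting cytopathicity by 50%.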

[15] = test system: Human immunodeficiency virus 1; test: Effective concentration against human immunodeficiency virus type 1 in PBL cells; format: functional, organism-based; details: Human immunodeficiency virus 1, PBL
[16] = test system: Moloney murine sarcoma virus; test: Effective concentration against murine moloney sarcoma virus in C3H/3T3 cells; format: functional, organism-based
[17] = test system: Human immunodeficiency virus 2; test: Effective concentration against human immunodeficiency virus type 2 (ROD) in CEM cells; format: functional, organism-based; details: Human immunodeficiency virus 2, CCRF-CEM; outline: as §3
Hepatitis B virus [18] = test: Effective concentration against hepatitis B virus in Hep G2.2.15 cells; format: functional, organism-based; details: HepG2 2.2.15
Outline: (§4)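 Anti-HBV activity assayed in HepG2 2.2.15 human hepatoma cells, which constitutively produce HBV; EC50 = 50% effective concentration.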

Human alphaherpesvirus 1 [19] = test: Effective concentration against thymidine kinase competent herpes simplex virus (HSV-1) in […]; format: functional, organism-based
Outline: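 Confluent HEL cell cultures inoculated with 100 CCID50 of HSV-1 (KOS), HSV-2 (G) or HSV-1 TK- (B2006, VMW-1837); after 1 h adsorption, residual virus removed and cells incubated with varying compound concentrations; cytopathicity recorded once complete in virus controls; EC50 = concentration inhibiting HSV-induced cytopathicity by 50%.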

[20] = test system: Human immunodeficiency virus 1; test: Ratio of CC50 to that of EC50 against human immunodeficiency virus type 1 in CEM cells; format: functional, CCRF-CEM
[21] = test system: Human immunodeficiency virus 2; test: Ratio of CC50 to that of EC50 against human immunodeficiency virus type 2 in CEM cells; format: functional, CCRF-CEM
CCRF-CEM [22] = test: Cytostatic concentration required to inhibit CEM cell proliferation; format: functional; details: Homo sapiens
HEL = test: Cytostatic concentration required to inhibit HEL cell proliferation; format: functional; details: Homo sapiens
Outline: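 HEL cell proliferation measured in presence of compound; CC50 = 50% cytostatic concentration inhibiting HEL cell proliferation by 50%.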

[23] = Area under the plasma concentration-time curve in monkey after intravenous dosage; format: ADME; details: cercopithecidae; outline: as §1
[24] = Terminal elimination half-life in monkey after intravenous dosage; NA=not applicable; format: ADME, organism-based; details: cercopithecidae, in vivo; outline: as §1
Human alphaherpesvirus 2 = test: Effective concentration against thymidine kinase competent herpes simplex virus (HSV-2) in […]
Human alphaherpesvirus 1 [25] = test: Effective concentration against thymidine kinase deficient herpes simplex virus (HSV-1) in B2006 strain; details: Human alphaherpesvirus 1, B2006
Human alphaherpesvirus 1 [26] = test: Effective concentration against thymidine kinase deficient herpes simplex virus (HSV-1) in VMW-1837 strain; details: Human alphaherpesvirus 1, VMW-1837
HepG2 [27] = test: Cytostatic concentration required to inhibit Hep G2 cell proliferation; format: functional; details: Homo sapiens
CCRF-CEM [28] = test: Intracellular concentration of metabolites (ABC +CBV) from 2-3 hrs in CEM cells after incubation with the compound (10 uM); format: functional, cell-based; details: Homo sapiens; outline: as §2
CCRF-CEM [29] = test: Intracellular concentration of metabolites (CBV-MP) from 11-13 hrs in CEM cells after incubation with the compound (10 uM); format: functional, cell-based; details: Homo sapiens; outline: as §2
[30] = test system: Human immunodeficiency virus 1; test: Effective concentration against human immunodeficiency virus type 1 in MT-4 cells; format: functional, organism-based, MT4; details: mt4
[31] = test system: Human immunodeficiency virus 2; test: Effective concentration against human immunodeficiency virus type 2 in CEM cells; format: functional, organism-based; details: Human immunodeficiency virus 2, CCRF-CEM; outline: as §3
[32] = test system: Human immunodeficiency virus 2; test: Effective concentration against human immunodeficiency virus type 2 in MT-4 cells; format: functional, organism-based; details: Human immunodeficiency virus 2, MT4
MT4 = test: Cytostatic concentration required to inhibit MT-4 cell proliferation; format: functional, Homo sapiens
Hepatitis B virus [33] = test: Effective concentration againstHBV in Hep G2.2.15 cells; format: functional, organism-based, HepG2 2.2.15; details: Hepatitis B virus, HepG2 2.2.15; outline: as §4
Hepatitis B virus [34] = test: Effective concentration against HBV in Hep G2.2.15 cells; format: functional, organism-based, HepG2 2.2.15; details: Hepatitis B virus, HepG2 2.2.15; outline: as §4
[35] = Terminal elimination half-life in monkey after intravenous dosage; NA = not applicable; format: ADME, organism-based; details: cercopithecidae, in vivo; outline: as §1

Row | SMILES | half-life [1] | Tmax [4] | AUC [5] | CC50 (C3H/3T3) | EC50 [14] | EC50 [15] | EC50 [16] | EC50 [17] | EC50 (Human alphaherpesvirus 1 [19]) | SI [20] | SI [21] | CC50 (CCRF-CEM [22]) | CC50 (HEL) | AUC [23] | EC50 (Human alphaherpesvirus 2) | EC50 (Human alphaherpesvirus 1 [25]) | EC50 (Human alphaherpesvirus 1 [26]) | further results
1 | CCOC(=O)[C@H](C)NP(=O)(OC[C@@H]1C=C[C@H](n2cnc3c(NC4CC4)nc(N)nc32)C1)Oc1ccccc1 (stereo partly specified) | 0.4 h | 0.8 h | 0.7 µM·h |  |  |  |  |  |  |  |  |  |  |  |  |  |  | clearance [2]: 113 mL/min/kg; AUC [3]: 2.7 µM·h; bioavailability [6]: 22%; half-life [7]: 6.6 min
2 | Nc1nc(NC2CC2)c2ncn([C@H]3C=C[C@@H](COP(=O)(O)O)C3)c2n1 |  | 1.3 h |  | > 4 µM | 0.07 µM | 0.008 µM | 1.6 µM | 0.09 µM | 20 µM | 190 | 150 | 13 µM | 110 µM | 0.4 µM·h | 20 µM | 20 µM | 20 µM | CC50 (HepG2 [8]; Homo sapiens, HepG2): 17 µM; Concentration (pmol/10E9 cells) (CCRF-CEM [9]): 3490; Concentration (pmol/10E9 cells) (CCRF-CEM [10]): 3020; Concentration (pmol/10E9 cells) (CCRF-CEM [11]): 5000; Concentration (pmol/10E9 cells) (CCRF-CEM [12]): 12400; Concentration (pmol/10E9 cells) (CCRF-CEM [13]): 280; EC50 (Hepatitis B virus [18]): 0.55 µM; T1/2 [24]: Not Active
3 | Nc1nc(NC2CC2)c2ncn([C@H]3C=C[C@@H](CO)C3)c2n1 [ABACAVIR] | 2.6 h | 3 h | 6 µM·h | > 20 µM | 1.9 µM | 0.2 µM | 8.8 µM | 3 µM | 900 µM | 41 | 26 | 78 µM | 200 µM | 6 µM·h | 900 µM | 900 µM | 320 µM | CC50 (HepG2 [27]): 110 µM; CC50 (HepG2 [8]): 17 µM and 110 µM; Concentration (pmol/E109 cells) (CCRF-CEM [9]): 42; Concentration (pmol/E109 cells) (CCRF-CEM [10]): 82; Concentration (pmol/E109 cells) (CCRF-CEM [28]): 762; Concentration (pmol/E109 cells) (CCRF-CEM [29]): 108; Concentration (pmol/E109 cells) (CCRF-CEM [13]): 5.8; EC50 [30]: 5.9 µM and 2.15 µM; EC50 [31]: 3 µM; EC50 [32]: 7.3 µM; CC50 (MT4): 192 µM and 89 µM; EC50 (Hepatitis B virus [33]): 5.6 µM; EC50 (Hepatitis B virus [34]): 5.6 µM; T1/2 [35]: Not Active

From ChEMBL document CHEMBL1139507, “Application of phosphoramidate pronucleotide technology to abacavir leads to a significant enhancement of antiviral potency” (J Med Chem, 2005)
